Measured values: ChEMBL document CHEMBL4819005, “Design, synthesis, and in vitro and in vivo anti-angiogenesis study of a novel vascular endothelial growth factor receptor-2 (VEGFR-2) inhibitor based on 1,2,3-triazole scaffold” (Eur J Med Chem, 2021)
Activity calls are given as the source filed them. The calls are words filed in the database; no cut-off is given here.

Tests used:
HT-29 = assay: cells; details: Homo sapiens, HT-29, 24 h
MKN-45 = assay: cells; details: Homo sapiens, MKN-45, 24 h
HUVEC [1] = assay: cells; details: Homo sapiens, 24 h
[2] = target: Vascular endothelial growth factor receptor 2 (Homo sapiens, UniProt P35968); assay: Inhibition of recombinant human His-tagged VEGFR2 expressed in Baculovirus expression system using ADP-Glo as substrate measured after 30 mins in presence of ATP by ADP-Glo kinase assay
Chain of Vascular endothelial growth factor receptor 2 (P35968 whole entry): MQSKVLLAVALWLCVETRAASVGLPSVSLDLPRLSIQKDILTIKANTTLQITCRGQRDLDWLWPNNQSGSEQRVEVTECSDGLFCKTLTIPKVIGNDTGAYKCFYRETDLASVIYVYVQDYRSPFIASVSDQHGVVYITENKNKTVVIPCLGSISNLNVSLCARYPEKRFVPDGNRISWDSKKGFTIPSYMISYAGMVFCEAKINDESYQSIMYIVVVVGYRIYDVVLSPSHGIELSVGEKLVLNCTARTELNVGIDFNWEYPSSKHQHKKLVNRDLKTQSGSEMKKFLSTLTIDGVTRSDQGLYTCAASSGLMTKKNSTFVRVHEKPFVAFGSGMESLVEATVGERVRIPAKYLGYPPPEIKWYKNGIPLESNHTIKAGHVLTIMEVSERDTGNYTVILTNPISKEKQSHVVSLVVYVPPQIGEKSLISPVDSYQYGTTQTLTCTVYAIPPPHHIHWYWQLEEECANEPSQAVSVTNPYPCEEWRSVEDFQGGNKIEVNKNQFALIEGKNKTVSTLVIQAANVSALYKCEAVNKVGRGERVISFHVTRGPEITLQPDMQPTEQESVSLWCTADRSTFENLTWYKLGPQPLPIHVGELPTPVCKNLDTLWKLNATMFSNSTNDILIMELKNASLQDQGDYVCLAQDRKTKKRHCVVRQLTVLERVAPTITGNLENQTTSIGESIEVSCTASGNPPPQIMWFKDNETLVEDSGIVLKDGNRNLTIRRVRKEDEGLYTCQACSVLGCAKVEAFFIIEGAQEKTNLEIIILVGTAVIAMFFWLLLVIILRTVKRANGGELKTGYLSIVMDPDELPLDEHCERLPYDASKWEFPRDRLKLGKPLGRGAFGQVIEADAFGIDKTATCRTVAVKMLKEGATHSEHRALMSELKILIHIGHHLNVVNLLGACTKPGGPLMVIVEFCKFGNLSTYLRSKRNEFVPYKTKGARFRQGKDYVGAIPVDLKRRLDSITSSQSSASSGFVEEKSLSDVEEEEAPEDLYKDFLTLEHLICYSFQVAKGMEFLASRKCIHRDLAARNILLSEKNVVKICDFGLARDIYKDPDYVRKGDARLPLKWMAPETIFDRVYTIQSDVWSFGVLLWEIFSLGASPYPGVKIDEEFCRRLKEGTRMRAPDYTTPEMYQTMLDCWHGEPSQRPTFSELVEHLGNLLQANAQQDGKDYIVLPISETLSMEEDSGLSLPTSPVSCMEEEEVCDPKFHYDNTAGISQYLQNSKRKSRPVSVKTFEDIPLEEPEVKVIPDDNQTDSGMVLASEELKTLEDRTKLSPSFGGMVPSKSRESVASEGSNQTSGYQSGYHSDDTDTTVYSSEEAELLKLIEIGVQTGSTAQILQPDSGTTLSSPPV

HUVEC [3] = assay: Anti-angiogenesis activity against HUVEC cells assessed as inhibition of cell migration measured after 24 hrs by Transwell assay; format: functional, cell-based; details: Homo sapiens, dose 0.2-0.8 µM
How it was run: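 HUVECs pretreated 24 h in serum-free DMEM with 0, 0.2, 0.4 or 0.8 μM compound, then counted. 1×10^4 cells placed in upper transwell chamber (8 µm pores), lower chamber DMEM with 20% serum. After 24 h, filters fixed in methanol and stained with 0.1% crystal violet. Migrated cells on lower surface counted by microscopy.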

HUVEC [4] = assay: Anti-angiogenesis activity against HUVEC cells assessed as inhibition of tube formation at 0.2 to 0.8 uM measured after 6 hrs by microscopic method; format: functional, cell-based; details: Homo sapiens, dose 0.2-0.8 µM
How it was run: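 HUVECs exposed to 0, 0.2, 0.4 or 0.8 μM compound, then collected. 1×10⁴ cells seeded on Matrigel and cultured 6 h. Tubes photographed under microscope and total tube length quantified.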

Danio rerio [5] = species: Danio rerio; details: dose 40.0 mg/L, time 24.0 hrs
Danio rerio [6] = species: Danio rerio; details: dose 20.0 mg/L, time 24.0 hrs

IC50 (HT-29) [µM] | IC50 (MKN-45) [µM] | IC50 [2] [nM] | Structure (SMILES) | IC50 (HUVEC [1]) [µM] | Activity (HUVEC [3]) | Activity (HUVEC [4]) | inhibition (Danio rerio [5]) | inhibition (Danio rerio [6])
3.98 | 34.6 |  | Cc1ccc(-n2cc(-c3ccc(/C=C4\C(=O)Nc5ccc(F)cc54)cc3)nn2)cc1 | 13.8 |  |  |  | 
> 20 | > 20 | 190 | N#Cc1ccc(-n2cc(-c3ccc(C=C4C(=O)Nc5ccc(F)cc54)cc3)nn2)cc1 | > 20 |  |  |  | 
> 20 | > 20 | > 200 | O=C1Nc2ccccc2/C1=C/c1ccc(-c2cn(-c3ccccc3Cl)nn2)cc1 | > 20 |  |  |  | 
16.5 | > 20 | 169 | O=C1Nc2ccc(F)cc2/C1=C/c1ccc(-c2cn(-c3ccc(Cl)c(C(F)(F)F)c3)nn2)cc1 | > 20 |  |  |  | 
10.5 | 14.1 | 186 | O=C1Nc2ccc(F)cc2/C1=C/c1ccc(-c2cn(-c3cccc(Cl)c3)nn2)cc1 | 19.4 |  |  |  | 
9.67 | 8.89 | 108 | O=C1Nc2ccccc2/C1=C/c1ccc(-c2cn(-c3ccc(Cl)c(C(F)(F)F)c3)nn2)cc1 | > 20 |  |  |  | 
14 | 16.2 | 163 | O=C1Nc2ccccc2/C1=C/c1ccc(-c2cn(-c3ccc(Cl)cc3)nn2)cc1 | 18.2 |  |  |  | 
13 | 8.19 | 171 | O=C1Nc2ccc(F)cc2/C1=C/c1ccc(-c2cn(-c3cccc(F)c3)nn2)cc1 | 17.2 |  |  |  | 
> 20 | > 20 | > 200 | O=C1Nc2ccccc2/C1=C/c1ccc(-c2cn(-c3cccc(Cl)c3)nn2)cc1 | > 20 |  |  |  | 

Further lines, the molecule ahead of its results:

Structure (SMILES) | IC50 (HT-29) [µM] | IC50 (MKN-45) [µM] | IC50 [2] [nM] | IC50 (HUVEC [1]) [µM] | Activity (HUVEC [3]) | Activity (HUVEC [4]) | inhibition (Danio rerio [5]) | inhibition (Danio rerio [6])
N#Cc1cccc(-n2cc(-c3ccc(/C=C4\C(=O)Nc5ccccc54)cc3)nn2)c1 | > 20 | > 20 | > 200 | > 20 |  |  |  | 
O=C1Nc2ccc(F)cc2C1=Cc1ccc(-c2cn(-c3ccccc3)nn2)cc1 | 8.12 | 11.1 |  | 13.7 |  |  |  | 
Cc1cccc(-n2cc(-c3ccc(/C=C4\C(=O)Nc5ccc(F)cc54)cc3)nn2)c1 | 7.32 | 6.81 |  | 9.88 |  |  |  | 
Cc1cccc(-n2cc(-c3ccc(/C=C4\C(=O)Nc5ccccc54)cc3)nn2)c1 | 3.94 | 4.69 |  | 13.7 |  |  |  | 
N#Cc1ccccc1-n1cc(-c2ccc(C=C3C(=O)Nc4ccc(F)cc43)cc2)nn1 | 14 | 15.2 | 187 | > 20 |  |  |  | 
O=C1Nc2ccccc2/C1=C/c1ccc(-c2cn(-c3ccc(F)cc3)nn2)cc1 | 17.7 | 16.7 | 198 | 14.7 |  |  |  | 
O=C1Nc2ccc(F)cc2/C1=C/c1ccc(-c2cn(-c3ccc(F)cc3)nn2)cc1 | > 20 | > 20 | 192 | > 20 |  |  |  | 
N#Cc1cccc(-n2cc(-c3ccc(/C=C4\C(=O)Nc5ccc(F)cc54)cc3)nn2)c1 | > 20 | > 20 | 193 | > 20 |  |  |  | 
O=C1Nc2ccccc2/C1=C/c1ccc(-c2cn(-c3cccc(F)c3)nn2)cc1 | > 20 | > 20 | > 200 | > 20 |  |  |  | 
Cc1ccc(-n2cc(-c3ccc(/C=C4\C(=O)Nc5ccccc54)cc3)nn2)cc1 | 1.61 | 1.92 |  | 7.94 | Dose-Dependent Effect | Dose-Dependent Effect | Active | Active
O=C1Nc2ccc(F)cc2/C1=C/c1ccc(-c2cn(-c3ccccc3F)nn2)cc1 | 8.98 | 8.51 | 140 | 14.4 |  |  |  | 
Cc1ccccc1-n1cc(-c2ccc(/C=C3\C(=O)Nc4ccccc43)cc2)nn1 | 8.71 | 9.77 | 111 | 14.7 |  |  |  | 
O=C1Nc2ccccc2/C1=C/c1ccc(-c2cn(-c3ccccc3)nn2)cc1 | 7.07 | 11.6 |  | 12.7 |  |  |  | 
N#Cc1ccc(-n2cc(-c3ccc(C=C4C(=O)Nc5ccccc54)cc3)nn2)cc1 | 15.8 | > 20 | 179 | > 20 |  |  |  | 
O=C1Nc2ccccc2/C1=C/c1ccc(-c2cn(-c3ccccc3F)nn2)cc1 | 10.5 | 12.5 | 115 | 19.3 |  |  |  | 
O=C1Nc2ccc(F)cc2/C1=C/c1ccc(-c2cn(-c3ccccc3Cl)nn2)cc1 | 5.95 | 7.54 | 120 | 18.2 |  |  |  | 
N#Cc1ccccc1-n1cc(-c2ccc(/C=C3\C(=O)Nc4ccccc43)cc2)nn1 | 14.4 | 14.6 | 169 | 19.7 |  |  |  | 
Cc1ccccc1-n1cc(-c2ccc(C=C3C(=O)Nc4ccc(F)cc43)cc2)nn1 | 5.87 | 7.21 |  | 8.63 |  |  |  | 
O=C1Nc2ccc(F)cc2C1=Cc1ccc(-c2cn(-c3ccc(Cl)cc3)nn2)cc1 | 11.2 | 15.8 | 170 | 19.6 |  |  |  | 
CCN(CC)CCNC(=O)c1c(C)[nH]c(/C=C2\C(=O)Nc3ccc(F)cc32)c1C [SUNITINIB] | 10.3 | 9.25 |  | 6.37 |  |  |  | 
